The record followed here is ChEMBL document CHEMBL4041519, “Design, synthesis and SAR analysis of potent BACE1 inhibitors: Possible lead drug candidates for Alzheimer's disease” (Eur J Med Chem, 2017).

The target in experiment [1] is T1, Beta-secretase 1 (Homo sapiens, UniProt P56817). Kind of experiment: Inhibition of recombinant human BACE1 (1 to 460 residues) expressed in baculovirus infected insect cells using rhodamine-EVNLDAEFK peptide as substrate measured after 60 mins by FRET assay. The method in brief:
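Enzyme 1 U/mL in 50 mM sodium acetate pH 4.5 with 750 nM substrate (Swedish-mutant peptide, KM 20 µM); screening at 30, 10, 3, 1 and 0.3 µM, 3.3% DMSO final. Incubated in the dark at 25 °C, stopped with 2.5 M sodium acetate; fluorescence ex 545/em 585 nm. IC50 from nonlinear fit of RFU/h versus log concentration; mean of 3 experiments.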

In experiment [2] the target is T1, Beta-secretase 1. Kind of experiment: Inhibition of BACE1 in human H4 cells expressing human APP K595N/M596L double mutant assessed as decrease in amyloid beta 42 and amyloid beta 40 level after overnight incubation by ELISA method. In kind it is cell-based. To be noted: for inhibition: concentration not given here. The method in brief:
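H4 neuroglioma cells seeded 2x10^5 per well, grown 24 h (5% CO2, humidified), then exposed overnight to increasing compound concentrations; 1% DMSO negative control, R-flurbiprofen positive control. Supernatant Aβ42 and Aβ40 captured with biotinylated 4G8 plus C-terminal-specific rabbit antibodies, streptavidin magnetic beads, electrochemiluminescence readout. EC50 = concentration halving Aβ production; mean of ≥3 experiments ± SD.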

T1 sequence (P56817 whole entry, the tested form may be a part): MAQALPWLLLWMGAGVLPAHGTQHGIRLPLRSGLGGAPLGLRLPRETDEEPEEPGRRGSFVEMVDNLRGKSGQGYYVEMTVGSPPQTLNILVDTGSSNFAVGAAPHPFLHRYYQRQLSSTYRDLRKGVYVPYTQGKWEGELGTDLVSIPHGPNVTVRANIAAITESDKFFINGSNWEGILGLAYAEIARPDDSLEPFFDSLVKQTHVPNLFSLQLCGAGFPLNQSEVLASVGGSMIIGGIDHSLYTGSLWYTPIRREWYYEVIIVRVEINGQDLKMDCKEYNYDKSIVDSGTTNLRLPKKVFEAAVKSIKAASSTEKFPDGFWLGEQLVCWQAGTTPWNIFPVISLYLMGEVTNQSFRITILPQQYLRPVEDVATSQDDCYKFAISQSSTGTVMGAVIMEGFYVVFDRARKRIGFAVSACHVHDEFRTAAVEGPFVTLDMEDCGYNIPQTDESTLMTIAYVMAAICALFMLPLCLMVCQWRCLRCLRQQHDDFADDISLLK

In the case of `O=C(Nc1cccnc1)c1cccc(-c2cnc(-c3c[nH]c4ccccc34)[nH]2)c1`, the half-inhibitory concentration (IC50) on Beta-secretase 1 [1] amounted to 310 nM. For the same compound, on Beta-secretase 1 [2], the EC50 is 880 nM and the inhibition is 42%.
The matching figures for `Fc1ccc(-c2cnc(-c3cccc(-c4cnc(-c5c[nH]c6cc(OC(F)(F)F)ccc56)[nH]4)c3)[nH]2)cc1`: 180 nM, 670 nM and 77%.
`O=C(Nc1cccc(-c2cnc(-c3c[nH]c4ccccc34)[nH]2)c1)c1cccnc1`: on Beta-secretase 1 [1], the IC50 was 220 nM. In addition, on Beta-secretase 1 [2], the EC50 came to 480 nM and the inhibition was found to be 75%.
Regarding `Fc1ccc2nc(-c3cccc(-c4cnc(-c5c[nH]c6cc(OC(F)(F)F)ccc56)[nH]4)c3)[nH]c2c1`, the 50% inhibitory concentration (IC50) on Beta-secretase 1 [1] was 120 nM. Besides, on Beta-secretase 1 [2], the EC50 was found to be 290 nM and the inhibition worked out at 87%.
Regarding `O=C(Nc1ccncc1)c1cccc(-c2cnc(-c3c[nH]c4ccccc34)[nH]2)c1`, at Beta-secretase 1 [1], the IC50 turned out to be 660 nM. Further, at Beta-secretase 1 [2], the 50% effective concentration (EC50) amounted to 590 nM and the inhibition turned out to be 70%.
With `O=C(Nc1ccccc1)c1cccc(-c2cnc(-c3c[nH]c4ccccc34)[nH]2)c1`, at Beta-secretase 1 [1], the IC50 turned out to be 110 nM. At Beta-secretase 1 [2], the EC50 came to 1210 nM and the inhibition stood at 64%.
On the same counts, the results for `O=C(Nc1ccc(F)cc1)c1cccc(-c2cnc(-c3c[nH]c4ccccc34)[nH]2)c1` are 98 nM, 1330 nM and 69%.
On to `Fc1ccc2nc(-c3cccc(-c4cnc(-c5c[nH]c6cc(F)ccc56)[nH]4)c3)[nH]c2c1`, for which the IC50 at Beta-secretase 1 [1] was 85 nM. Moreover, on Beta-secretase 1 [2], the EC50 worked out at 350 nM and the inhibition is 90%.
With `O=C(Nc1cccc(-c2cnc(-c3c[nH]c4cc(F)ccc34)[nH]2)c1)c1cccnc1`, the IC50 on Beta-secretase 1 [1] stood at 130 nM. For the same compound, at Beta-secretase 1 [2], the EC50 worked out at 410 nM and the inhibition amounted to 82%.
Consider `Fc1ccc(-c2cnc(-c3cccc(-c4cnc(-c5c[nH]c6cc(F)ccc56)[nH]4)c3)[nH]2)cc1`, for which the IC50 on Beta-secretase 1 [1] is 75 nM. On Beta-secretase 1 [2], the EC50 was 810 nM and the inhibition was found to be 86%.

The IC50 is the concentration that inhibits the measured activity by half. For orientation: EC50 means the concentration giving half of the maximal effect. For orientation: inhibition means the share of the control response that was lost under treatment.
